Results: PMC8593914 (Experimental and Therapeutic Medicine, 2021)
Each block holds one substance with its values, some of them ahead of it.

Key:
kisspeptin = experiment: SPR binding of RFRP-3 to immobilized kisspeptin; design: species or system rat; conditions: Biacore T200
How it was run: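 Kisspeptin at 20 µg/ml in sodium acetate pH 5.5 was coupled to a CM5 chip (5,720 RU). Running buffer was PBS-P: 10 mM phosphate, 2.7 mM KCl, 137 mM NaCl, 0.05% P20, pH […]. Test peptide at 3.125–50 µM went over the detection and reference channels at 4 °C: 60 s injection, 15 µl/min, 15 min dissociation. Regeneration used 10 mM glycine-HCl pH 2.0 for 30 s; kinetic parameters were fitted.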

GnRH neurons = conditions: cited from earlier work
mice = conditions: cited from earlier work
LH and FSH = conditions: Japanese quail; cited from earlier work

direct binding to kisspeptin (in words) (kisspeptin): could bind directly to kisspeptin
Substance: RFamide-related peptide-3 [RFRP-3]
secretion of GnRH and expression and secretion of gonadotropin (GnRH neurons): inhibit the secretion of GnRH via its receptor on GnRH neurons, thus acting on the pituitary system to inhibit the expression and secretion of gonadotropin, LH and FSH

Substance: SIKPSAYLPLRFa [GnIH, gonadotropin-inhibitory hormone]
expression levels of glucose transporter 4 (mice): increased the expression levels of glucose transporter 4
food intake (mice): increased food intake
glucose uptake / glucose transporter 8 expression (mice): reduced glucose uptake by downregulating the expression levels of glucose transporter 8
synthesis of triglycerides in adipose tissue (mice): increased the synthesis of triglycerides in adipose tissue
testosterone synthesis (mice): reduced testosterone synthesis
secretion of LH and FSH (LH and FSH): inhibit the secretion of LH and FSH in the brain of Japanese quail
